Results from ChEMBL document CHEMBL1126694, “Antitumor agents. 141. Synthesis and biological evaluation of novel thiocolchicine analogs: N-acyl-, N-aroyl-, and N-(substituted benzyl)deacetylthiocolchicines as potent cytotoxic and antimitotic compounds” (J Med Chem, 1993).

Tests used:
Format in all cases: functional
HCT-15 = assay: In vitro cytotoxicity against HCT-15 cell line.; settings: Homo sapiens
Procedure, shortened: (§1)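 Tested by the NCI in its tumor cell panel. GI50 (M) is reported as the concentration that caused 50% inhibition of tumor cell growth.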

SR = assay: In vitro cytotoxicity against SR cell line.; settings: Homo sapiens; procedure, shortened: as §1
Tubulin = assay: In vitro inhibition of tubulin polymerization.
DMS-114 = assay: In vitro cytotoxicity against DMS114 cell line.; settings: Homo sapiens; procedure, shortened: as §1
SK-MEL-5 = assay: In vitro cytotoxicity against SK-MEL-5 cell line.; settings: Homo sapiens; procedure, shortened: as §1
OVCAR = assay: In vitro cytotoxicity against OVCAR cell line.; settings: Homo sapiens; procedure, shortened: as §1
SNB-19 = assay: In vitro cytotoxicity against SNB-19 cell line.; settings: Homo sapiens; procedure, shortened: as §1
[1] = In vitro cytotoxicity against RXF cell line.; settings: Homo sapiens; procedure, shortened: as §1
A549 = assay: In vitro cytotoxicity against A549/ATCC cell line.; settings: Homo sapiens; procedure, shortened: as §1

IC50 (Tubulin) [µM] | SMILES | GI50 (HCT-15) [µM] | GI50 (SR) [µM] | GI50 (DMS-114) [µM] | GI50 (SK-MEL-5) [µM] | GI50 (OVCAR) [µM] | GI50 (SNB-19) [µM] | GI50 [1] [µM] | GI50 (A549) [µM]
2.8 | COc1cc2c(c(OC)c1OC)-c1ccc(SC)c(=O)cc1[C@@H](NCc1ccc([N+](=O)[O-])cc1)CC2 | < 0.01 | < 0.01 | < 0.01 | < 0.01 | < 0.01 | < 0.01 | < 0.01 | < 0.01
3.4 | COc1cc2c(c(OC)c1OC)-c1ccc(SC)c(=O)cc1[C@@H](NC(=O)c1cccc([N+](=O)[O-])c1)CC2 | 0.0269 | 0.00851 | 0.0166 | 0.0182 | 0.0191 | 0.0269 | 0.0166 | 0.0331
2.5 | COc1ccc(CN[C@H]2CCc3cc(OC)c(OC)c(OC)c3-c3ccc(SC)c(=O)cc32)c(OC)c1OC | < 0.01 | < 0.01 | < 0.01 | < 0.01 | < 0.01 | – | – | –
– | COc1cc(C(=O)N[C@H]2CCc3cc(OC)c(OC)c(OC)c3-c3ccc(SC)c(=O)cc32)cc(OC)c1OC | – | < 0.01 | < 0.01 | < 0.01 | < 0.01 | – | 0.0339 | 0.017
– | CCOC(=O)c1c(OC)cc(C(=O)N[C@H]2CCc3cc(OC)c(OC)c(OC)c3-c3ccc(SC)c(=O)cc32)cc1OC | 0.447 | – | 0.0263 | 0.0457 | 0.0324 | 0.324 | 0.234 | 0.427
3.4 | COc1cc(CN[C@H]2CCc3cc(OC)c(OC)c(OC)c3-c3ccc(SC)c(=O)cc32)cc(OC)c1 | < 0.01 | < 0.01 | 0.0166 | – | – | 0.0676 | < 0.01 | 0.0372
– | COc1cc2c(c(OC)c1OC)-c1ccc(SC)c(=O)cc1[C@@H](NC(=O)c1ccc(C#N)cc1)CC2 | < 0.01 | < 0.01 | < 0.01 | < 0.01 | < 0.01 | < 0.01 | – | < 0.01
– | COc1cc2c(c(OC)c1OC)-c1ccc(SC)c(=O)cc1[C@@H](NC(=O)c1ccc(Cl)cc1)CC2 | < 0.01 | < 0.01 | < 0.01 | < 0.01 | < 0.01 | < 0.01 | < 0.01 | < 0.01
– | COc1cc2c(c(OC)c1OC)-c1ccc(SC)c(=O)cc1[C@@H](NC(=O)c1ccc(OC(C)=O)cc1)CC2 | < 0.1 | 0.00776 | 0.0144 | 0.0195 | 0.0151 | 0.0214 | 0.0275 | < 0.1
2.5 | COc1cc2c(c(OC)c1OC)-c1ccc(SC)c(=O)cc1[C@@H](NCc1cccc(C#N)c1)CC2 | < 0.00759 | < 0.00759 | < 0.00759 | < 0.00759 | < 0.00759 | < 0.00759 | < 0.00759 | < 0.00759
3.2 | COc1cc2c(c(OC)c1OC)-c1ccc(SC)c(=O)cc1[C@@H](NCc1ccccc1[N+](=O)[O-])CC2 | < 0.01 | – | < 0.01 | < 0.01 | < 0.01 | < 0.01 | < 0.01 | < 0.01
– | CCCCCC(=O)N[C@H]1CCc2cc(OC)c(OC)c(OC)c2-c2ccc(SC)c(=O)cc21 | < 0.01 | < 0.01 | < 0.01 | < 0.01 | < 0.01 | < 0.01 | < 0.01 | < 0.01
– | COc1cc2c(c(OC)c1OC)-c1ccc(SC)c(=O)cc1[C@@H](NC(=O)c1ccc([N+](=O)[O-])cc1)CC2 | < 0.01 | < 0.01 | < 0.01 | < 0.01 | < 0.01 | < 0.01 | < 0.01 | < 0.01
– | COc1cc2c(c(OC)c1OC)-c1ccc(SC)c(=O)cc1[C@@H](NC(=O)c1ccc(F)cc1)CC2 | 0.0427 | 0.0166 | 0.0269 | 0.0302 | 0.0182 | 0.0288 | – | 0.049
2.3 | COc1cc2c(c(OC)c1OC)-c1ccc(SC)c(=O)cc1[C@@H](NCc1ccc(F)cc1)CC2 | < 0.00759 | < 0.00759 | – | < 0.00759 | < 0.00759 | < 0.00759 | < 0.00759 | < 0.00759
2.3 | COc1cc2c(c(OC)c1OC)-c1ccc(SC)c(=O)cc1[C@@H](NCc1ccc(C#N)cc1)CC2 | < 0.01 | < 0.01 | < 0.01 | < 0.01 | < 0.01 | < 0.01 | < 0.01 | < 0.01
2.8 | COc1cc2c(c(OC)c1OC)-c1ccc(SC)c(=O)cc1[C@@H](NCc1cccc([N+](=O)[O-])c1)CC2 | < 0.01 | > 100 | < 0.01 | < 0.01 | < 0.01 | < 0.01 | < 0.01 | < 0.01
– | COc1cc2c(c(OC)c1OC)-c1ccc(OC)c(=O)cc1[C@@H](NC(C)=O)CC2 [COLCHICINE] | < 0.0631 | – | – | < 0.0631 | < 0.0631 | – | – | < 0.0631
